ChEMBL document CHEMBL1128528, “Structure-activity relationships of unsaturated analogues of valproic acid” (J Med Chem, 1995)

Key:
[1] = Partition coefficient (logP); type: physicochemical; settings: octanol/water
In short: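 Calculated with CLOGP for the undissociated acid as 1-octanol/water partition coefficient; cis and trans isomers not distinguished.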

Mus musculus [2] = assay: Brain concentration after 15 min of administration; type: functional
In short: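 Mice (n = 5, or 4 where footnoted) were given an ED50 dose and killed at 15 min. Whole brains were homogenized in 0.32 M sucrose and stored at -78 °C. Sodium octanoate served as internal standard; samples were acidified with HCl and extracted into EtOAc. Acids were quantified as tert-butyldimethylsilyl esters by GC-MS (EI 70 eV, SIM at M+ − 57). Each sample ran in triplicate; values are mean ± SD.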

Mus musculus [3] = assay: Anticonvulsant activity against mice after intraperitoneal administration; type: functional; settings: ip
In short: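 Mice, 6 weeks old, eight per dose, received five ip doses of the sodium salt (4 mL/kg). Pentylenetetrazole (85 mg/kg, 10 mL/kg) was given sc at 10 min and animals were watched for 30 min. Unprotected meant a 5 s clonus with loss of balance. ED50 was read from percentage protection vs log(dose). Sedation was scored from activity and muscle tone during handling.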

Compound | logP [1] | C (Mus musculus [2]) | ED50 (Mus musculus [3])
CC/C=C(\C)C(=O)O | 1.53 | 1520 nM/g | 4.4 mmol/kg
CCCC(CCC)C(=O)O [VALPROIC ACID] | 2.72 | 620 nM/g | 0.83 mmol/kg
CC/C=C(\CC)C(=O)O | 2.06 | 660 nM/g | 1.6 mmol/kg
C/C=C\C(=C/CC)C(=O)O | 2.22 | 350 nM/g | 0.78 mmol/kg
C/C=C/C(=C\CC)C(=O)O | 2.22 | 680 nM/g | 1.4 mmol/kg
CC/C=C(\CCCC)C(=O)O | 3.11 | 140 nM/g | 0.87 mmol/kg
CC/C=C(\CCC)C(=O)O | 2.59 | 260 nM/g | 0.84 mmol/kg

Further lines, with some results ahead:

logP [1] | Compound | C (Mus musculus [2]) | ED50 (Mus musculus [3])
1.72 | O=C(O)C=C1CCCC1 | 450 nM/g | 2.3 mmol/kg
3.4 | O=C(O)C=C1CCCCCCC1 | 94 nM/g | 0.73 mmol/kg
2.84 | O=C(O)C=C1CCCCCC1 | 159 nM/g | 0.96 mmol/kg
1.1 | O=C(O)C1=CCCC1 | 500 nM/g | 4.7 mmol/kg
1.22 | CC/C=C/C(=O)O | 2220 nM/g | 6 mmol/kg
2.28 | O=C(O)C=C1CCCCC1 | 320 nM/g | 1.4 mmol/kg
1.42 | O=C(O)C1=CC2CCC1C2 (stereo unspecified) | 2150 nM/g | 2.9 mmol/kg
1.09 | CC(C)=CC(=O)O | 2710 nM/g | 5.2 mmol/kg
1.22 | CC/C=C\C(=O)O | 4460 nM/g | 7 mmol/kg
1.66 | O=C(O)C1=CCCCC1 | 1210 nM/g | 2.2 mmol/kg
